# Measured values from different studies.
# Compare with care: the assays were run in different laboratories.
# Oprk1: Kappa-type opioid receptor (Oprk1, Mus musculus, UniProt P33534)
# BCHE: Cholinesterase (BCHE, Homo sapiens, UniProt P06276)
Structure (SMILES),target,effect on,action,technique,concentration,quantity,value
CC(C)[C@H](CN1CCc2ccccc2C1)NC(=O)c1cccc(-c2cccc(O)c2)c1,Oprk1,ligand displacement,,radioligand,10 µM,inhibition,81%
COc1cc(/C=C/C(=O)O)ccc1OCc1cn(CC(=O)Nc2cccc(Cl)c2)nn1,BCHE,enzyme activity,inhibitor,Ellman,40 µM,inhibition,15.3%
c1cncc([C@@H]2CCCN2)c1,"Muscarinic acetylcholine receptor M5 (CHRM5, Homo sapiens, UniProt P08912)",ligand displacement,,,50 µM,inhibition,-2.02%
COc1cc(/C=C/C(=O)O)ccc1OCc1cn(CC(=O)Nc2ccc(Cl)cc2Cl)nn1,BCHE,enzyme activity,inhibitor,Ellman,40 µM,inhibition,58.2%
CC(C)[C@H](CN1CCc2ccccc2C1)NC(=O)Cc1c[nH]c2ccccc12,Oprk1,ligand displacement,,radioligand,10 µM,inhibition,90%
CC(C)CC(=O)OC[C@H]1O[C@@](C#N)(c2ccc3c(N)ncnn23)[C@H](O)[C@@H]1O,"Neuronal acetylcholine receptor; alpha3/beta4 (Homo sapiens, UniProt P30926+P32297)",cell-free assay,,,20 µM,inhibition,-5%
CN1CCC[C@H]1c1cccnc1,"Sodium-dependent noradrenaline transporter (SLC6A2, Homo sapiens, UniProt P23975)",ligand displacement,,,50 µM,inhibition,8.2%
[2H]c1c([2H])c([C@]2([2H])CCCN2C(=O)C(C)(C)Oc2ccc3cn[nH]c3c2)c([2H])c([2H])c1C([2H])([2H])[2H],"MAP kinase-interacting serine/threonine-protein kinase 2 (MKNK2, Homo sapiens, UniProt Q9HBH9)",binding,,competition with immobilised ligand,1 µM,remaining binding,100%
